# Measurements collected from several papers.
# Each line is one published result; the experiments were not run side by side.
# Cell line: A549
# Read-out: cell growth or viability
SMILES,test,setting,quantity,result
O=C(N/N=C1\C(=O)N(Cc2ccccc2)c2ccc(Cl)cc21)c1cc2ccccc2[nH]1,,30 µM,inhibition,99.7%
CC[C@@]1(OC(=O)[C@@H]2CCCN2)C(=O)OCc2c1cc1n(c2=O)Cc2cc3cc4c(cc3nc2-1)OCO4,MTT,,IC50,0.031 µM
N#Cc1ccc(CN2C(=O)/C(=N\NC(=O)c3cc4ccccc4[nH]3)c3ccccc32)cc1,,30 µM,inhibition,94.6%
O=C(c1ccc(F)cc1)c1c[nH]c2ncc(-c3ccnc(N4CCNCC4)c3)cc12,MTT,"10 µM, 48 h",viability,101%
N.N.[Cl][Pt][Cl],SRB,72 h,EC50,4.5 µM
CS(=O)(=O)N1CCN(c2ccc(-c3cnc4[nH]cc(C(=O)c5ccc(F)cc5)c4c3)cn2)CC1,MTT,"10 µM, 48 h",viability,97.3%
CN1C[C@H](C(=O)N[C@]2(C)O[C@@]3(O)[C@@H]4CCCN4C(=O)[C@H](Cc4ccccc4)N3C2=O)C=C2c3cccc4[nH]cc(c34)C[C@H]21,MTT,72 h,EC50,13 µM
O=C(N/N=C1\C(=O)N(Cc2ccccc2)c2ccc(Br)cc21)c1cc2ccccc2[nH]1,,30 µM,inhibition,96.1%
C[C@]12CC[C@H](O)C[C@H]1CC[C@@H]1[C@@H]2C[C@@H](O)[C@]2(C)[C@@H](C3=CC(=O)OC3)CC[C@]12O,MTT,"5 µM, 24 h",inhibition,72.3%
O=C(N/N=C1\C(=O)N(Cc2ccccc2)c2ccccc21)c1cc2ccccc2[nH]1,,30 µM,inhibition,98.4%
N.N.[Cl][Pt][Cl],MTT,,GI50,14.3 µM
COc1ccc(C(=O)c2c[nH]c3ncc(-c4ccc(N5CCN(C(=O)OC(C)(C)C)CC5)nc4)cc23)cc1,MTT,"10 µM, 48 h",viability,88.1%
Cc1c(Cc2cccc(N(C)S(=O)(=O)CCCNCCCC(=O)N3CCN(c4ccc(Nc5c(C(N)=O)cnc6ccc(-c7cnc8ccccc8c7)cc56)cc4C(F)(F)F)CC3)c2)c(=O)oc2cc(OC(=O)N(C)C)ccc12,CCK-8,,GI50,4.66 µM
O=C(c1ccc(F)cc1)c1c[nH]c2ncc(-c3ccc(N4CCNCC4)nc3)cc12,MTT,"10 µM, 48 h",viability,94.7%
O=C(N/N=C1\C(=O)N(Cc2ccc(Cl)cc2)c2ccccc21)c1cc2ccccc2[nH]1,,30 µM,inhibition,96.9%
CC(=O)O[C@H]1C[C@H](O[C@H]2[C@@H](O)C[C@H](O[C@H]3[C@@H](O)C[C@H](O[C@H]4CC[C@@]5(C)[C@H](CC[C@@H]6[C@@H]5C[C@@H](O)[C@]5(C)[C@@H](C7=CC(=O)OC7)CC[C@]65O)C4)O[C@@H]3C)O[C@@H]2C)O[C@H](C)[C@H]1O,MTT,"5 µM, 24 h",inhibition,73.9%
CCOC(=O)CCn1cc(C(=O)c2ccc(F)cc2)c2cc(-c3ccc(N4CCN(C(=O)OC(C)(C)C)CC4)nc3)cnc21,MTT,"10 µM, 48 h",viability,90.2%
COc1cc([C@@H]2c3cc4c(cc3[C@H](O)[C@H]3COC(=O)[C@H]23)OCO4)cc(OC)c1OC,MTT,72 h,EC50,0.024 µM
